Converted amounts (≈) assume the structure as drawn. The source made the active and inactive calls. The calls are words filed in the database; no cut-off is given here.
Tested on: HCT-116
Experiment: Induction of apoptosis in human HCT116 cells assessed as caspase activation
Type: functional, cell-based
Conditions: not given

| SMILES | Activity |
| --- | --- |
| CC(=O)Nc1ccc2ccn(-c3cc(NC4CC4)n4ncc(C#N)c4n3)c2c1 | Active |

Tested on: not listed separately
Experiment: Lipophilicity, log D of the compound
Type: physicochemical
Conditions: octanol/water

| logD | SMILES |
| --- | --- |
| 3.3 | CC(=O)Nc1ccc2ccn(-c3cc(NC4CC4)n4ncc(C#N)c4n3)c2c1 |
| 2.9 | CC(=O)N(C)c1ccc2ccn(-c3cc(NC4CC4)n4ncc(C#N)c4n3)c2c1 |
| 2.5 | CS(=O)(=O)Cc1ccc2ccn(-c3cc(NC4CC4)n4ncc(C#N)c4n3)c2c1 |
| 3.1 | N#Cc1cnn2c(NC3CC3)cc(-n3ccc4ccc(CO)cc43)nc12 |
| 2.2 | CC(=O)Nc1ccc2ccn(-c3cc(NCCN4CCCC4)n4ncc(C#N)c4n3)c2c1 |
| 1.6 | CC(=O)Nc1ccc2ccn(-c3cc(NCCCN(C)C)n4ncc(C#N)c4n3)c2c1 |
| 2.2 | CC(=O)Nc1ccc2ccn(-c3cc(NC4COC4)n4ncc(C#N)c4n3)c2c1 |
| 2.6 | CC(=O)Nc1ccc2ccn(-c3cc(NCCCCO)n4ncc(C#N)c4n3)c2c1 |
| 1.8 | CC(=O)Nc1ccc2ccn(-c3cc(NCCCN4CCCC4)n4ncc(C#N)c4n3)c2c1 |

Tested on: HCT-116
Experiment: Growth inhibition of human HCT116 cells after 72 hrs by alamar blue assay
Type: functional
Conditions: HCT-116, 72 h
Outline: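 HCT-116 proliferation was read out by Alamar Blue. GI50 is reported in μM as the mean of at least three experiments.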

| GI50 [µM] | SMILES |
| --- | --- |
| 0.53 | CC(=O)Nc1ccc2ccn(-c3cc(NC4CC4)n4ncc(C#N)c4n3)c2c1 |
| 16.4 | CS(=O)(=O)Cc1ccc2ccn(-c3cc(NC4CC4)n4ncc(C#N)c4n3)c2c1 |
| 0.7 | CC(=O)Nc1ccc2[nH]cc(-c3cc(NC4CC4)n4ncc(C#N)c4n3)c2c1 |
| > 30 | N#Cc1cnn2c(N)cc(-c3cccs3)nc12 |
| 14 | COc1ccc(-c2cc(NC3CC3)n3ncc(C#N)c3n2)cc1 |
| 16 | COc1ccncc1-c1cc(NC2CC2)n2ncc(C#N)c2n1 |
| 10.1 | N#Cc1cnn2c(NC3CC3)cc(-n3ccc4ccc(CO)cc43)nc12 |
| 2.2 | CC(=O)Nc1ccc2ccn(-c3cc(NC4COC4)n4ncc(C#N)c4n3)c2c1 |
| 2.8 | CC(=O)Nc1ccc2ccn(-c3cc(NCCCCO)n4ncc(C#N)c4n3)c2c1 |

Target: Voltage-gated inwardly rectifying potassium channel KCNH2 (Homo sapiens, UniProt Q12809)
Experiment: Inhibition of human Erg
Conditions: not given

Voltage-gated inwardly rectifying potassium channel KCNH2, sequence (Q12809 whole entry): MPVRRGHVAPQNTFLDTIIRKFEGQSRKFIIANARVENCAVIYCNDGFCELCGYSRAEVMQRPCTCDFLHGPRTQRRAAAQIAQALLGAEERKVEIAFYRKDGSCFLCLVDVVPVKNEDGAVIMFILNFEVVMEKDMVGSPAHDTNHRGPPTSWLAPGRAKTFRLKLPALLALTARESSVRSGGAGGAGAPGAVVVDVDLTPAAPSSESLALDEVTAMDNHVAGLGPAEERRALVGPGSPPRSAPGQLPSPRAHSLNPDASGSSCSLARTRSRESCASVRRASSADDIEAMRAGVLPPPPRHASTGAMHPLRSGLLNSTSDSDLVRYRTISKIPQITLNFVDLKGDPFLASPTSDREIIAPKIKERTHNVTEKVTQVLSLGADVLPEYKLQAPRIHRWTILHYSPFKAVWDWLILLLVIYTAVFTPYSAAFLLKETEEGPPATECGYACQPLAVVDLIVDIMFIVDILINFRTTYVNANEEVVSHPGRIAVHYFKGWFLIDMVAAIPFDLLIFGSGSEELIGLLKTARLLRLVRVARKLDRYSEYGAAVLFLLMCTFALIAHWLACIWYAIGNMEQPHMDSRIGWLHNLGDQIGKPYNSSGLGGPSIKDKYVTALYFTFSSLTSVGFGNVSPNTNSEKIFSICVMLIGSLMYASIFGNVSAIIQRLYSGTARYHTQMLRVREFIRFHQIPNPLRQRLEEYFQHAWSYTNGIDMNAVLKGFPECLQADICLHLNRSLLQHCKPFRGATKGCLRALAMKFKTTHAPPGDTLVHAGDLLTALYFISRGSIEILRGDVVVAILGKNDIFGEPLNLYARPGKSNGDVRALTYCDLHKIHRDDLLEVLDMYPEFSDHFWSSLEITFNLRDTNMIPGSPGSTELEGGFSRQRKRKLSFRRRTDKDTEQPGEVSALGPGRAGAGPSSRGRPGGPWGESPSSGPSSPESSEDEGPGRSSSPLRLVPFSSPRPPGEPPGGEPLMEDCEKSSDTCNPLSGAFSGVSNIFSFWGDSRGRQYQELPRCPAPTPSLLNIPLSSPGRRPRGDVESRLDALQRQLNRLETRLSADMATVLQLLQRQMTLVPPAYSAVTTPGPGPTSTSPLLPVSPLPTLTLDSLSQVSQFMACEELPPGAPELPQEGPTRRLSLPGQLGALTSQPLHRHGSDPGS

| SMILES | IC50 [µM] |
| --- | --- |
| CC(=O)Nc1ccc2ccn(-c3cc(NC4CC4)n4ncc(C#N)c4n3)c2c1 | 8.6 |

Target: Cyclin-dependent kinase 2 (Homo sapiens, UniProt P24941)
Experiment: Inhibition of CDK2
Conditions: not given

| IC50 [µM] | SMILES |
| --- | --- |
| 26 | CC(=O)Nc1ccc2ccn(-c3cc(NC4CC4)n4ncc(C#N)c4n3)c2c1 |
| > 30 | CC(=O)N(C)c1ccc2ccn(-c3cc(NC4CC4)n4ncc(C#N)c4n3)c2c1 |
| 14 | CC(=O)Nc1ccc2[nH]cc(-c3cc(NC4CC4)n4ncc(C#N)c4n3)c2c1 |
| > 30 | CC(=O)Nc1ccc2ccn(-c3cc(NCCCN(C)C)n4ncc(C#N)c4n3)c2c1 |

Tested on: not listed separately
Experiment: Fraction unbound in human plasma
Type: ADME, cell-free
Conditions: not given

| fraction unbound | SMILES |
| --- | --- |
| < 0.01 | CC(=O)Nc1ccc2ccn(-c3cc(NC4CC4)n4ncc(C#N)c4n3)c2c1 |
| 0.018 | CS(=O)(=O)Cc1ccc2ccn(-c3cc(NC4CC4)n4ncc(C#N)c4n3)c2c1 |
| 0.019 | N#Cc1cnn2c(NC3CC3)cc(-n3ccc4ccc(CO)cc43)nc12 |
| 0.056 | CC(=O)Nc1ccc2ccn(-c3cc(NCCN4CCCC4)n4ncc(C#N)c4n3)c2c1 |
| 0.1 | CC(=O)Nc1ccc2ccn(-c3cc(NCCCN(C)C)n4ncc(C#N)c4n3)c2c1 |
| 0.124 | CC(=O)Nc1ccc2ccn(-c3cc(NC4COC4)n4ncc(C#N)c4n3)c2c1 |
| 0.041 | CC(=O)Nc1ccc2ccn(-c3cc(NCCCCO)n4ncc(C#N)c4n3)c2c1 |
| 0.067 | CC(=O)Nc1ccc2ccn(-c3cc(NCCCN4CCCC4)n4ncc(C#N)c4n3)c2c1 |

Tested on: not listed separately
Experiment: Intrinsic clearance in rat liver microsomes
Type: ADME, Microsome
Conditions: read-out: CLH

| CLint scaled [mL/min/kg] | SMILES |
| --- | --- |
| 100 | CC(=O)N(C)c1ccc2ccn(-c3cc(NC4CC4)n4ncc(C#N)c4n3)c2c1 |

Tested on: not listed separately
Experiment: Aqueous solubility of the compound
Type: physicochemical
Conditions: buffer
Outline: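 Solubility was determined in aqueous medium at pH 7.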

| solubility [µM] | SMILES |
| --- | --- |
| < 10 | CC(=O)Nc1ccc2ccn(-c3cc(NC4CC4)n4ncc(C#N)c4n3)c2c1 |
| < 1 | CC(=O)N(C)c1ccc2ccn(-c3cc(NC4CC4)n4ncc(C#N)c4n3)c2c1 |
| < 1 | CS(=O)(=O)Cc1ccc2ccn(-c3cc(NC4CC4)n4ncc(C#N)c4n3)c2c1 |
| < 1 | N#Cc1cnn2c(NC3CC3)cc(-n3ccc4ccc(CO)cc43)nc12 |
| 15 (≈ 6.43 µg/mL) | CC(=O)Nc1ccc2ccn(-c3cc(NCCN4CCCC4)n4ncc(C#N)c4n3)c2c1 |
| 750 (≈ 312 µg/mL) | CC(=O)Nc1ccc2ccn(-c3cc(NCCCN(C)C)n4ncc(C#N)c4n3)c2c1 |
| 1 (≈ 0.387 µg/mL) | CC(=O)Nc1ccc2ccn(-c3cc(NC4COC4)n4ncc(C#N)c4n3)c2c1 |
| 8 (≈ 3.23 µg/mL) | CC(=O)Nc1ccc2ccn(-c3cc(NCCCCO)n4ncc(C#N)c4n3)c2c1 |
| > 1000 | CC(=O)Nc1ccc2ccn(-c3cc(NCCCN4CCCC4)n4ncc(C#N)c4n3)c2c1 |

Target: T1, Casein kinase II subunit alpha (Homo sapiens, UniProt P68400)
Experiment: Inhibition of full length N-terminus His-tagged human CK2alpha expressed in insect Sf21 cells using BODIPY-FL-RRRDDDSDDD-CONH2 as substrate after 20 mins
Conditions: not given

T1 sequence (P68400 whole entry): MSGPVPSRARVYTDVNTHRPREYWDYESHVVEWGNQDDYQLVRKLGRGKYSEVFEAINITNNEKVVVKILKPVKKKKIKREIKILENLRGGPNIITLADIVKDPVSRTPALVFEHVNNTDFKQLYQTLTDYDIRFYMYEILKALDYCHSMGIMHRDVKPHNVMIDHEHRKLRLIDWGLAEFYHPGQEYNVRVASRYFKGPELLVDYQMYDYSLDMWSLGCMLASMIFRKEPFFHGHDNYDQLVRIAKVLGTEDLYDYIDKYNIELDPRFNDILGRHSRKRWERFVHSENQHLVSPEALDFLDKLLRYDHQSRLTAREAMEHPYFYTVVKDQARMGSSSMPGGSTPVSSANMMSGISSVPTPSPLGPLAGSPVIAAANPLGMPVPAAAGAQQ

| IC50 [µM] | SMILES |
| --- | --- |
| 0.011 | CC(=O)N(C)c1ccc2ccn(-c3cc(NC4CC4)n4ncc(C#N)c4n3)c2c1 |
| 0.005 | CC(=O)Nc1ccc2[nH]cc(-c3cc(NC4CC4)n4ncc(C#N)c4n3)c2c1 |
| 0.03 | CC(=O)Nc1ccc2ccn(-c3cc(NCCCN(C)C)n4ncc(C#N)c4n3)c2c1 |

Target: T2, Cytochrome P450 1A2 (Homo sapiens, UniProt P05177)
T2 sequence (P05177 whole entry): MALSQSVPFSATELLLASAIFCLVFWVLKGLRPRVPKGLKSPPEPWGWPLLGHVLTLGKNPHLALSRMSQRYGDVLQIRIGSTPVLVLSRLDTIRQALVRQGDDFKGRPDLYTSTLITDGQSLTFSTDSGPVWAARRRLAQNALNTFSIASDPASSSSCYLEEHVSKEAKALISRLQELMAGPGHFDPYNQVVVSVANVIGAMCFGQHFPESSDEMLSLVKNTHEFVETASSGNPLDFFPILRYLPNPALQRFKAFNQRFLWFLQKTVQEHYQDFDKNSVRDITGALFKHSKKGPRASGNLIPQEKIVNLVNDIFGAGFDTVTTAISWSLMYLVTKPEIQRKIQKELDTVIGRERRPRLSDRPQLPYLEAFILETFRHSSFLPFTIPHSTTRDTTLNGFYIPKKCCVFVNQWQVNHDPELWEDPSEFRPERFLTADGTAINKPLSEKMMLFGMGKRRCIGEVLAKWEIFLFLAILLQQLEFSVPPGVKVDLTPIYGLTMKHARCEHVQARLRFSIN
Experiment: Inhibition of CYP1A2
Type: ADME
Conditions: not given

| IC50 [µM] | SMILES |
| --- | --- |
| 0.1 | CC(=O)Nc1ccc2ccn(-c3cc(NC4CC4)n4ncc(C#N)c4n3)c2c1 |

Target: T1, Casein kinase II subunit alpha
Experiment: Inhibition of CK2alpha in human HCT116 cells assessed as decrease in AKT phosphorylation at S129 residue after 3 to 24 hrs
Conditions: not given

| IC50 [µM] | SMILES |
| --- | --- |
| 0.034 | CC(=O)N(C)c1ccc2ccn(-c3cc(NC4CC4)n4ncc(C#N)c4n3)c2c1 |
| 0.077 | CC(=O)Nc1ccc2[nH]cc(-c3cc(NC4CC4)n4ncc(C#N)c4n3)c2c1 |
| 1.2 | CC(=O)Nc1ccc2ccn(-c3cc(NCCCN(C)C)n4ncc(C#N)c4n3)c2c1 |

Target: Glycogen synthase kinase-3 beta (Homo sapiens, UniProt P49841)
Experiment: Inhibition of GSK3beta
Conditions: not given

Glycogen synthase kinase-3 beta, sequence (P49841 whole entry): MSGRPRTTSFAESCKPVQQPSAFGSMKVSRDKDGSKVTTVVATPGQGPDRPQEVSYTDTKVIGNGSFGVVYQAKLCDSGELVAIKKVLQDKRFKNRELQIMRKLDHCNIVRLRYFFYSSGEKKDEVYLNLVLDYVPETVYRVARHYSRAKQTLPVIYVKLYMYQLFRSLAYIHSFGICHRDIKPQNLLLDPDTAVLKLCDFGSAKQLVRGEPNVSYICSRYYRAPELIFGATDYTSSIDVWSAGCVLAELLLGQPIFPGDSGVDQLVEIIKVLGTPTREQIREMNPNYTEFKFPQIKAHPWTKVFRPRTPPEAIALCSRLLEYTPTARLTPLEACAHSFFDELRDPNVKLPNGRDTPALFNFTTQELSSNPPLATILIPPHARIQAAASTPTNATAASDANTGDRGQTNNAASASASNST

| IC50 [µM] | SMILES |
| --- | --- |
| 0.13 | CC(=O)Nc1ccc2ccn(-c3cc(NC4CC4)n4ncc(C#N)c4n3)c2c1 |
| 1.4 | CC(=O)N(C)c1ccc2ccn(-c3cc(NC4CC4)n4ncc(C#N)c4n3)c2c1 |
| 0.25 | CC(=O)Nc1ccc2[nH]cc(-c3cc(NC4CC4)n4ncc(C#N)c4n3)c2c1 |
| 2.6 | CC(=O)Nc1ccc2ccn(-c3cc(NCCCN(C)C)n4ncc(C#N)c4n3)c2c1 |

Tested on: MDR1
Experiment: Apparent permeability from apical to basolateral side in pig LLC-PK1 cells expressing MDR1
Type: ADME, cell-based, Sus scrofa
Conditions: not given

| Papp A→B [×10⁻⁶ cm/s] | SMILES |
| --- | --- |
| ≤ 5 | CC(=O)Nc1ccc2ccn(-c3cc(NCCCN4CCCC4)n4ncc(C#N)c4n3)c2c1 |

Tested on: not listed separately
Experiment: Oral bioavailability in rat at 10 mg/kg
Type: ADME, organism-based
Conditions: in vivo
Outline: (§1)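 Rats received one oral dose of 10 mg/kg, and pharmacokinetic parameters were derived from that single administration.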

| bioavailability [%] | SMILES |
| --- | --- |
| 5 | CC(=O)Nc1ccc2ccn(-c3cc(NC4CC4)n4ncc(C#N)c4n3)c2c1 |

Tested on: not listed separately
Experiment: Clearance in rat at 10 mg/kg, po
Type: ADME, organism-based
Parameters: dose 10 mg/kg, route oral
Conditions: in vivo
Outline: as §1

| CL/F [mL/min/kg] | SMILES |
| --- | --- |
| 10 | CC(=O)Nc1ccc2ccn(-c3cc(NC4CC4)n4ncc(C#N)c4n3)c2c1 |

Tested on: not listed separately
Experiment: AUC in rat at 10 mg/kg, po
Type: ADME, organism-based
Parameters: dose 10 mg/kg, route oral
Conditions: plasma
Outline: as §1

| AUC [µM·h] | SMILES |
| --- | --- |
| 0.065 | CC(=O)Nc1ccc2ccn(-c3cc(NCCCN4CCCC4)n4ncc(C#N)c4n3)c2c1 |

Target: Homeodomain-interacting protein kinase 2 (Homo sapiens, UniProt Q9H2X6)
Experiment: Inhibition of HipK2
Conditions: not given

Homeodomain-interacting protein kinase 2, sequence (Q9H2X6 whole entry): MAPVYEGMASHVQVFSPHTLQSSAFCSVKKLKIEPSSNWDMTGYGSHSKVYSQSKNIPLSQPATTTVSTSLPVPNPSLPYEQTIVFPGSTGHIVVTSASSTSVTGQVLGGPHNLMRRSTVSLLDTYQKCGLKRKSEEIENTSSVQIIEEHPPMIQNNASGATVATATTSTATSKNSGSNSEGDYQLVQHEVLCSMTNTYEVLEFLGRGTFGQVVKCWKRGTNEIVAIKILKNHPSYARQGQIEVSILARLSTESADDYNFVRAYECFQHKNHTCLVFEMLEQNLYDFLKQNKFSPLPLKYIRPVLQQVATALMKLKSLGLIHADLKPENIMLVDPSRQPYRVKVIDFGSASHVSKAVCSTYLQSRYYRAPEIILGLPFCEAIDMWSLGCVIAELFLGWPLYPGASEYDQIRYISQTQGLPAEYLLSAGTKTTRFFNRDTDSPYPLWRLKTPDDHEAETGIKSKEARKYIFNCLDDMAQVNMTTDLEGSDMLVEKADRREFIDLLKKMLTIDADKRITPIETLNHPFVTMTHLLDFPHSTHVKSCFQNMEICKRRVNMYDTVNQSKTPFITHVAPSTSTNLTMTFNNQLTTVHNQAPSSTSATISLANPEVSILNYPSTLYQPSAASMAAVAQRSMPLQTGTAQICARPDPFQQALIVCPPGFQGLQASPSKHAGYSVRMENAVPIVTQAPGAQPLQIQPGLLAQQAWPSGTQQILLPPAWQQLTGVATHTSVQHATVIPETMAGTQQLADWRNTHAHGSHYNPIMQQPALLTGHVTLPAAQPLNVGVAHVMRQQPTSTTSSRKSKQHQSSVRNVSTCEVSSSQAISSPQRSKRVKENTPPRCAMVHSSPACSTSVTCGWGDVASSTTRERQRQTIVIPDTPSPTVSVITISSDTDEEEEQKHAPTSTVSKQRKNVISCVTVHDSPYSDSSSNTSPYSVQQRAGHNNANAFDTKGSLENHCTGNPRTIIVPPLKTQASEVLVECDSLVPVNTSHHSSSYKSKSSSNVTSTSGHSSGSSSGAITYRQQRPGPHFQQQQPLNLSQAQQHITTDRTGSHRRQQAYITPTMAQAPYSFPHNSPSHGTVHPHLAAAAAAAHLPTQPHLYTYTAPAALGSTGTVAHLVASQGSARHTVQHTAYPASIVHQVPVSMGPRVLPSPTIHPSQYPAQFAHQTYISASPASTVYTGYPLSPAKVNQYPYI

| IC50 [µM] | SMILES |
| --- | --- |
| 0.03 | CC(=O)Nc1ccc2ccn(-c3cc(NC4CC4)n4ncc(C#N)c4n3)c2c1 |
| < 0.003 | CC(=O)N(C)c1ccc2ccn(-c3cc(NC4CC4)n4ncc(C#N)c4n3)c2c1 |
| < 0.003 | CC(=O)Nc1ccc2[nH]cc(-c3cc(NC4CC4)n4ncc(C#N)c4n3)c2c1 |
| 0.06 | CC(=O)Nc1ccc2ccn(-c3cc(NCCCN(C)C)n4ncc(C#N)c4n3)c2c1 |

Tested on: MDR1
Experiment: Apparent permeability from apical to basolateral side in MDCK cells expressing MDR1
Type: ADME, cell-based, Canis lupus familiaris
Conditions: dog

| Papp A→B [×10⁻⁶ cm/s] | SMILES |
| --- | --- |
| 22 | CC(=O)Nc1ccc2ccn(-c3cc(NC4CC4)n4ncc(C#N)c4n3)c2c1 |

Tested on: SW480
Experiment: Antiproliferative activity against human SW480 cells by alamar blue assay
Type: functional
Conditions: not given
Outline: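 SW480 proliferation was measured with the Alamar Blue read-out, and GI50 is reported in μM.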

| GI50 [µM] | SMILES |
| --- | --- |
| 1 | CC(=O)Nc1ccc2ccn(-c3cc(NC4CC4)n4ncc(C#N)c4n3)c2c1 |
| 0.7 | CC(=O)Nc1ccc2[nH]cc(-c3cc(NC4CC4)n4ncc(C#N)c4n3)c2c1 |
| 15 | COc1ccncc1-c1cc(NC2CC2)n2ncc(C#N)c2n1 |
| 25 | CC(=O)Nc1ccc2ccn(-c3cc(NCCCN(C)C)n4ncc(C#N)c4n3)c2c1 |
| 2.5 | CC(=O)Nc1ccc2ccn(-c3cc(NC4COC4)n4ncc(C#N)c4n3)c2c1 |
| 13 | CC(=O)Nc1ccc2ccn(-c3cc(NCCCN4CCCC4)n4ncc(C#N)c4n3)c2c1 |
